The EternaBench riboswitch data

System: MS2 coat protein
Assay: apparent Kd, MS2 coat protein; higher = weaker binding; RNA-MaP array; FMN 200 µM where present
How it was run: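 The apparent Kd is the median of filtered binding-curve fits, one per cluster, to green signal normalised to red-channel RNA signal and control-cluster median Fmax. The clusters were on Illumina sequencing chips, and stalled E. coli RNA polymerase had transcribed the designs on them. Titration used SNAP-549-labelled MS2 coat protein from 0.7 or 1.5 nM, doubling to 3 µM, without and then with constant ligand, in 100 mM Tris-HCl pH 7.5, 80 mM KCl, 4 mM MgCl2, BSA, DTT, yeast tRNA and Tween-20.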

[1] = designed as: OFF switch for flavin mononucleotide, no ligand
[2] = ligand present: flavin mononucleotide, designed as: OFF switch for flavin mononucleotide
[3] = designed as: ON switch for flavin mononucleotide, no ligand
[4] = ligand present: flavin mononucleotide, designed as: ON switch for flavin mononucleotide

| Sequence | apparent Kd [1] [nM] | apparent Kd [2] [nM] | apparent Kd [3] [nM] | apparent Kd [4] [nM] |
| --- | --- | --- | --- | --- |
| GUAGCUAGUACAGGAUAUUAGUGCGUGUAGUAUUGAGAAGGGUACAUGAGGAUCACCCAUGUGAUCAAUCACUGUUAAGGUUGC | 221 | 177 |  |  |
| GUAGCUAUCGCAGGAUAUCCUCAGGCGAAAGCCACAUGAGGAUCACCCAUGUAAAUUAAGAAUUUGGAGAAGGGCGAUAGCUAC |  |  | 479 | 27.3 |
| GUAGCUAUCGGAGGAUAUUCAUGAUACAUGAGGAUCACCCAUGUUAAAUUGGGAGAAGGCCGAUAGCUACAAGAGCGAAAGCUC |  |  | 14.8 | 5.54 |
| GUAGCUAUCGGAGGAUAUUCAUUAAACAUGAGGAUCACCCAUGUUAAAUUGGGAGAAGGCCGAUAGCUACAAGAGCGAAAGCUC |  |  | 7.16 | 5.45 |
| GUAGCUAUUAUUAUACAUGAGGAUCACCCAUGUUACAUGUGUAAGGAUAUUGAAGUUAUUAUUAUCAAGAAGGUACUAUGCUAC |  |  | 15.5 | 8.71 |
| GUAGGGUCAGGAUAUACGGGCGGGAGGAUGUAGUGGAGUUGGUAGAAGGGACAUGAGGAUCACCCAUGUGAGAA | 30.7 | 27.8 |  |  |
| GUAGUGUAUGUAGGAUAUGUGAAGGAAACAUUUACAGAAGGACAUGAGGAUCACCCAUGUAUUACAGUCAGCAAUCUGACUGUU | 23.6 | 41.2 |  |  |
| GUAGUUAGUAGAGGAUAUUAGUAUGUGUAAUAUUGAGAAGGUUACAUGAGGAUCACCCAUGUGAUCAAUCACUGUUAAGGUUGC | 6.48 | 6.71 |  |  |
| GUAUAUAGUGUGAGGAUAUGCUGGUCCUUGGAUCAGCAGAAGGCACAUGAGGAUCACCCAUGUAGUUAAAUAUA | 34.4 | 82 |  |  |
| GUAUAUAGUGUGAGGAUAUGCUGGUCCUUGGAUCAGCAGAAGGCACAUGAGGAUCACCCAUGUAGUUUAUUAUU | 25 | 80.3 |  |  |
| GUAUCACGAGGAUAUACAUGAGGAUCACCCAUGUAGAAGCCAUGUGGUGCUCAAGUAUGUAGAAGGCGUGCUCC |  | 33.3 |  |  |
| GUAUCAUACCAAGGAUAUUUAGGACUUGUAUAGACAUGAGGAUCACCCAUGUGGCGUUAGUCACGGGAGAAGGUGGUAUGAUAC |  |  | 88.4 | 17.5 |
| GUAUGAGCGAUAGGAUAUACUGAGAUUGAAUGGGUAGAAGGAUUUCUUGUGGGAAAGACAUGAGGAUCACCCAUGUCGCGGACC |  |  | 299 | 176 |
| GUAUUUGAAGUAAGGAUAUGCCUCUGGAAACGGAGGUAGAAGGUACAUGAGGAUCACCCAUGUUUCUCUUUUGG | 16 | 23.3 |  |  |
| GUAUUUUAAGUAAGGAUAUGCCUCUGGAAACGGAGGUAGAAGGUACAUGAGGAUCACCCAUGUUUCUCUUUUGG | 16.3 | 20.6 |  |  |
| GUCACACACCGCUCCGUGUCUGACAUGAGGAUCACCCAUGUGAGAAGGUAGCGUCGCAGUAACGUUAAGGAUAUCACGUACAGA | 7.04 | 7.4 |  |  |
| GUCACCUCGUGAGGAUAUACAACACUGCUUCGGCAGUGUAUUAAGAUCACAUGAGGAUCACCCAUGUAGAAGGCACGAGCUGAU | 17.2 | 221 |  |  |
| GUCACUAGAGGAUAUACAAUGGUAUAUGAUCCUAGAGACAAACAUGAGGAUCACCCAUGUAGAAGGCUAGUAUU | 155 | 37.4 |  |  |
| GUCAGCCCGUGAGGAUAUACAACACUGCUUCGGCAGUGUAUUAAGAUCACAUGAGGAUCACCCAUGUAGAAGGCACGAGCUGAU | 13.1 | 266 |  |  |
| GUCAGCUCGUGAGGAUAUACAACACUGCUGCGGCAGUGUAUUAAGAUCACAUGAGGAUCACCCAUGUAGAAGGCACGAGCUGAU | 13.7 | 262 |  |  |
| GUCAGCUCGUGAGGAUAUACAACACUGCUUCGGCAGUCUAUUAAGAUCACAUGAGGAUCACCCAUGUAGAAGGCACGAGCUGAU | 14.9 | 292 |  |  |
| GUCAGCUCGUGAGGAUAUACAACACUGCUUCGGCAGUGUAUUAAGAUCACAUGAGGAUCACCCAUGUAGAAGGAACGAGCUGAU | 7.52 | 24.2 |  |  |
| GUCAGCUCGUGAGGAUAUACAACACUGCUUCGGCAGUGUAUUAAGAUCACAUGAGGAUCACCCAUGUAGAAGGCUCGAGCUGAU | 14.6 | 271 |  |  |
| GUCAGCUCGUGAGGAUAUACAGCACUGCUUCGGCAGUGUAUUAAGAUCACAUGAGGAUCACCCAUGUAGAAGGCACGAGCUGAU | 28.1 | 599 |  |  |
| GUCAGCUCGUGAGGAUAUACAUGUGCUGGAGACAGCACUAAAGUUUUCACAUGAGGAUCACCCAUGUAGAAGGCACGAGCUGAU | 15.4 | 36 |  |  |
| GUCAGCUCGUGAGGAUAUACAUGUGCUGGAGACAGCACUAUUAAGUUCACAUGAGGAUCACCCAUGUAGAAGGCACGAGCUGAU | 15.9 | 20.8 |  |  |
| GUCAGCUCGUGAGGAUAUACAUGUGCUGGAGACAGCACUAUUGAGUUCACAUGAGGAUCACCCAUGUAGAAGGCACGAGCUGAU | 15.5 | 27.4 |  |  |
| GUCAGGUGAGGAUAUACGCGGCUGACGAAACGUUAUACCGAGUAGAAGGCACAUGAGGAUCACCCAUGUUCGGG | 109 | 59.6 |  |  |

| Sequence | apparent Kd [1] [nM] | apparent Kd [2] [nM] | apparent Kd [3] [nM] | apparent Kd [4] [nM] |
| --- | --- | --- | --- | --- |
| GUCAUGUCAGGAUAUGCUUAUGGUGGGUGCUCAGACAUGAUGCAGAAGGGACAUGAGGAUCACCCAUGUACUGU | 35.8 | 60.9 |  |  |
| GUCAUGUUAGGAUAUCUAACAUGUGACUUCGGUCACUGUCCAGAGAAGGAACAUGAGGAUCACCCAUGUUGGAC | 14.7 | 15.9 |  |  |
| GUCCCAGCUGAGGAUAUUAUCUGGCUCGACCGAUAAGAAGGCAGUACAUGAGGAUCACCCAUGUGGUUCGUUCG | 31.5 | 70.7 |  |  |
| GUCGAAACCAUACUAGUCGACGGUCAGGAUAUACAUGAGGAUCACCCAUGUGCUAUUGAUACUAUGUAGAAGGGACCCACCGCA | 15 | 24.6 |  |  |
| GUCGAAGCUGUACCAGUCGACGGUCAGGAUAUACAUGAGGAUCACCCAUGUGCUAUUGAUACUAUGUAGAAGGGACCCACCGCA | 10.7 | 11.2 |  |  |
| GUCGGAAACGACAAAAGUAGCAUACGAGAAGGCUGAUCCACGACAUGAGGAUCACCCAUGUAUUUAGAGGAUAUUGGAUGCUAC |  |  | 134 | 21.6 |
| GUCGUGUUAGGAUAUGGCAACGGCGGCGAAAGUUGUUGUUGUUAGAAGGAACAUGAGGAUCACCCAUGUAUGAC | 37.7 | 113 |  |  |
| GUCUCACAUGAGGAUCACCCAUGUGAGGAUAUGGAUUCGCUGGCCGUAGCCAGUGGAUCCAGAAGGCGCGUGAU | 59.1 | 58.8 |  |  |
| GUCUUAUUACAGAAGGUGUUUUACAUGAGGAUCACCCAUGUUUUAAUGUUUAAAUUUGAUAUUUACAAGGAUAUGUACUAAUCU |  |  | 27.7 | 19.4 |
| GUGAAACAUGAGGAUCACCCAUGUGAGGAUAUGUUUUAGUACUGCAGACAGUACAUCUAUAGAAGGCACAAUGG | 38.9 | 70.7 |  |  |
| GUGACGAAUGUAGGAUAUGCUGAGGAAUACUCAGCAGAAGGACAUGAGGAUCACCCAUGUCAUCCUAAUAAUAAAUAACGUCAC | 12.3 | 17.4 |  |  |
| GUGAUGAUCGAGAAGGCCACUACAUGAGGAUCACCCAUGUCGUGGUGUAUUGGAGGAUAUCGAUCGACGUCUUAUGAGGACAUA | 4.82 | 5.95 |  |  |
| GUGCAAACAUGAGGAUAUGUAUUAAAUAAUAAUACAGAAGGCAUGUCAAAUGACAUGAGGAUCACCCAUGUUGGCAAAAUGCGC |  |  | 144 | 29.7 |
| GUGCACACUCGAGGAUAUCGGAGAGUUCUCCUUCGAGAAGGCGAUUCGUGCCGUGUUAUUCUGGACAUGAGGAUCACCCAUGUG |  |  | 84.2 | 32.4 |
| GUGCACAUUCGAGGAUAUCGGAGAGAGAUCCUUCGAGAAGGCGAUUCAUGAUGUAUUAUCCUGGACAUGAGGAUCACCCAUGUG |  |  | 579 | 288 |
| GUGCACAUUCGAGGAUAUCGGAGAGGGAUCCUUCGAGAAGGCGAUUCAUGCUGUGUUAUUCUGGACAUGAGGAUCACCCAUGUG |  |  | 265 | 125 |
| GUGCCUUGGGAGAAGGCCGAUAGCAAAGCUAUCGGAGGAUAUCCAUACCGGAAACGGACAUGAGGAUCACCCAUGUGGCACAAA |  |  | 16.3 | 7.6 |
| GUGCGACAUGAGGAUCACCCAUGUGAGGAUAUCCCGGGCCGGGCUUUUGCCCGGCCCGGGAGAAGGCGCGUCGU | 68.4 | 70.7 |  |  |
| GUGCGAGCCACAGGAUAUCUACAGAUUUAUUGUAGAGAAGGGUGACCUCGUGCACCACAUGAGGAUCACCCAUGUAACUAGGCG |  |  | 30 | 48.2 |
| GUGCGGUAGGAGAAGGACGGAGGCUUCUUUUCAUACAUGAGGAUCACCCAUGUAGGAUAUCCUACCUCACGCGGCCUACUACAG | 8.74 | 7.7 |  |  |
| GUGCUACAGCUGCGCACGAGACAUGAGGAUCACCCAUGUGACAGAAGGGACUUGUUAAAGGUAGGUCAGGAUAUGUCUUAAAAG |  |  | 148 | 44.2 |
| GUGCUUGUCGGAGGAUAUGGUUACAUGAGGAUCACCCAUGUUAUGCUUGGUUACUUGUUUAGUUUCCAGAAGGUCGAUUAGUUG | 61 | 145 |  |  |
| GUGGAGUAAGGAUAUACAUGAGGAUCACCCAUGUGAGGGUAUGUGAUGGGAGUAGGUUGUAGAAGGUACGAGGA | 287 | 131 |  |  |
| GUGGAGUACGUAGGAUAUGUAGGAUAUUCCUACAUGAGGAUCACCCAUGUAAGCAUGGAAGAAGGACAGAAGGACGUGCUCCAG |  |  | 231 | 12.1 |
| GUGGCACAUGAGGAUCACCCAUGUAGGUAGAACAUAGGAUAUCACCAACAAAAUACCUGGUGAGAAGGAUGAUGCC |  |  | 166 | 59.8 |
| GUGGCACAUGAGGAUCACCCAUGUCAGGAUAUCGUGUGUUUUUUUUCGGCCGCGCGCGCGAGAAGGGACGUCUU | 149 | 120 |  |  |
| GUGGCAUACUGAGGAUAUUCAUAUAAUAAAUAAACAUGAGGAUCACCCAUGUGGCGAAAGCCUUGGGAGAAGGCAGAAUGCUAC |  |  | 521 | 46.7 |
